Laboratory results: ChEMBL document CHEMBL3826973, “Binding characterization, synthesis and biological evaluation of RXRα antagonists targeting the coactivator binding site” (Bioorg Med Chem Lett, 2016)
Activity calls are given as the source filed them. The rule behind the calls is not given here.

Key:
[1] = target: T1, Retinoic acid receptor RXR-alpha (Homo sapiens, UniProt P19793)
T1 sequence (P19793 whole entry): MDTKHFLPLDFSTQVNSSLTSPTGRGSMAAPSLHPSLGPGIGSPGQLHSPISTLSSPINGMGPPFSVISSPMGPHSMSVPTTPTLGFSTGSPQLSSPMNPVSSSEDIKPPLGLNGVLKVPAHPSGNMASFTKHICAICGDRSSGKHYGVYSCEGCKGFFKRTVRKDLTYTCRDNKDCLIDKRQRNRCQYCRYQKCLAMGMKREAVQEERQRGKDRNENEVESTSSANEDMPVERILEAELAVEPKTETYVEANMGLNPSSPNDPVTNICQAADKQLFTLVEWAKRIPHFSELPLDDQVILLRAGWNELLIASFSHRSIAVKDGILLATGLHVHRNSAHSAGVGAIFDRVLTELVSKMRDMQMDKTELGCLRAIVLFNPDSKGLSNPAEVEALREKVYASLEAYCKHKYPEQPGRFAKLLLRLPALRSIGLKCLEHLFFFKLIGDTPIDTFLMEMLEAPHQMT

[2] = target: T2, Retinoic acid receptor RXR-alpha (Homo sapiens) (UniProt P19793); assay: Antagonist activity at RXRalpha (unknown origin) expressed in HEK293T cells assessed as inhibition of receptor transactivation at 10 uM after 12 hrs in presence of 9-cis-RA by luciferase reporter gene assay relative to control; format: cell-based; details: HEK-293T
T2 sequence (whole entry): T1 sequence (P19793 whole entry)
Method in brief: (§1)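 HEK-293T cells cotransfected with pG5-Luc reporter and an RXRα expression vector. Cells were treated with 9-cis-RA (10^-7 M) plus test compound for 12 h, and luciferase activity was read. The assay was run either as a single-concentration screen scored as % inhibition or at the indicated concentrations for dose-response.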

[3] = target: T2, Retinoic acid receptor RXR-alpha (Homo sapiens); details: HepG2, 20 ug/ml
[4] = target: T1, Retinoic acid receptor RXR-alpha; assay: Binding affinity to RXRalpha-LBD (unknown origin) measured up to 300 sec by surface plasma resonance method
Method in brief: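 Surface plasmon resonance with the RXRα ligand-binding domain as the binding partner; affinity expressed as a dissociation constant (Kd).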

[5] = organism: Homo sapiens; assay: Ratio of Kd for RXRalpha-LBD E453A mutant (unknown origin) to Kd for RXRalpha-LBD (unknown origin)
[6] = Binding affinity to RXRalpha-LBD E453A mutant (unknown origin) measured up to 300 sec by surface plasma resonance method; parameters: species or system Homo sapiens
[7] = target: T2, Retinoic acid receptor RXR-alpha (Homo sapiens); assay: Binding affinity to RXRalpha-LBD (unknown origin) at 10 uM measured up to 201 sec in presence of 9-cis-RA by surface plasma resonance method
[8] = target: T2, Retinoic acid receptor RXR-alpha (Homo sapiens); assay: Binding affinity to RXRalpha-LBD (unknown origin) at 0.01 to 5 uM measured up to 260 sec by surface plasma resonance method
[9] = target: T2, Retinoic acid receptor RXR-alpha (Homo sapiens); assay: Antagonist activity at RXRalpha (unknown origin) expressed in HEK293T cells assessed as inhibition of receptor transactivation at 10 to 30 uM after 12 hrs in presence of 9-cis-RA by luciferase reporter gene assay; format: cell-based; details: HEK-293T
Method in brief: as §1

Compound | inhibition [2] | other results
CCN(CC)c1ccc(/C=N/NC(=O)CSc2nc3ccccc3o2)c(O)c1 (mixture of isomers) | 74.1% | IC50 [1]: 2810 nM; inhibition [3]: Active; Kd [4]: 910 nM
Cc1cc(=O)oc2c(/C=N/NC(=O)CSc3nc4ccccc4s3)c(O)ccc12 |  | Ratio [5]: 10; Kd [6]: 3.61 µM; Activity [7]: Active
O=C(CSc1nc2ccccc2o1)N/N=C/c1ccc(F)cc1O | 33.2% | 
O=C(CSc1nc2ccccc2o1)N/N=C/c1ccccc1F | 13% | 
COc1ccc2c(C)cc(=O)oc2c1/C=N/NC(=O)CSc1nc2ccccc2s1 (mixture of isomers) |  | Activity [8]: inactive; inhibition [9]: inactive
O=C(CSc1nc2ccccc2o1)N/N=C/c1cccc(O)c1O | 39.6% | 
O=C(CSc1nc2ccccc2o1)N/N=C/c1ccc(OCc2ccccc2)cc1O | 43.9% | 
O=C(CSc1nc2ccccc2o1)N/N=C/c1cccc(O)c1 | 16.2% | 
Cc1cccc(/C=N/NC(=O)CSc2nc3ccccc3o2)c1 | 47.9% | 
COc1ccc(/C=N/NC(=O)CSc2nc3ccccc3o2)c(O)c1 | 57.3% | 
O=C(CSc1nc2ccccc2o1)N/N=C/c1ccc(O)c(O)c1O | 24.3% | 
O=C(CSc1nc2ccccc2o1)N/N=C/c1ccc(OCc2ccccc2)cc1 | 3.7% | 
O=C(CSc1nc2ccccc2o1)N/N=C/c1cccc(F)c1 | 13.8% | 
CCN(CC)c1ccc(/C=N/NC(=O)CSc2nc3ccccc3o2)c(OC)c1 | 17.9% | 
CCN(CC)c1ccc(/C=N/NC(=O)CSc2nc3ccccc3o2)cc1 | 19.3% | 
O=C(CSc1nc2ccccc2o1)N/N=C/c1ccc([N+](=O)[O-])cc1 | 12.7% | 
O=C(CSc1nc2ccccc2o1)N/N=C/c1ccc(O)cc1O | 25.2% | 
